{
  "source": "ChEMBL document CHEMBL1123413",
  "about": "“Synthesis and biological evaluation of 1-(1,2-benzisothiazol-3-yl)- and (1,2-benzisoxazol-3-yl)piperazine derivatives as potential antipsychotic agents” (J Med Chem, 1986)",
  "key": {"[1]": {"assay": "Lethal dose after intraperitoneal administration in mouse", "format": "toxicity, organism-based", "conditions": "in vivo, ip, read-out: ALD50"}, "[2]": {"assay": "Lethal dose after administration in mouse", "format": "toxicity, organism-based", "conditions": "in vivo, read-out: ALD50"}, "D(2) dopamine receptor": {"molecular_target": "D(2) dopamine receptor (Rattus norvegicus, UniProt P61169)", "sequence (P61169 whole entry)": "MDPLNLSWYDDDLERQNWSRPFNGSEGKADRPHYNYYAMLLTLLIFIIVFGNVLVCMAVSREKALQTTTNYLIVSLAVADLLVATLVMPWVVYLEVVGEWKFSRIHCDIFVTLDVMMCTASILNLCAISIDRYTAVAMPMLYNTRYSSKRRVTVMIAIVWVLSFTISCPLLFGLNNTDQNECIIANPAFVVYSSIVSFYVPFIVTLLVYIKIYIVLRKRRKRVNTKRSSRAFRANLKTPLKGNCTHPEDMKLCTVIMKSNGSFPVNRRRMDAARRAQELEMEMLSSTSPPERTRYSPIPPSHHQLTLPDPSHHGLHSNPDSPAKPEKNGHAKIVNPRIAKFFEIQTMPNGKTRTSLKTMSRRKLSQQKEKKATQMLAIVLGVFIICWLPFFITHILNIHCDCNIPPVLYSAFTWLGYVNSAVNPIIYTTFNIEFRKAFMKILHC", "assay": "In vitro affinity for rat striatal Dopamine receptor D2 labeled with [3H]spiperone"}, "[3]": {"molecular_target": "GABA-A receptor; anion channel", "assay": "Inhibition of [3H]muscimol binding to Gamma-aminobutyric acid (GABA-A) receptor", "format": "protein-complex assay, Rattus norvegicus"}, "[4]": {"assay": "Binding affinity against desipramine receptor was measured using radioligand ([3H]desipramine) binding assay", "set-up": "species or system Rattus norvegicus"}, "[5]": {"assay": "Binding affinity against imipramine receptor was measured using radioligand ([3H]-imipramine) binding assay", "set-up": "species or system Rattus norvegicus"}, "Mus musculus [6]": {"species_on_record": "Mus musculus", "assay": "Compound was tested for inhibition of norepinephrine lethality in mouse", "format": "functional", "summary_of_the_method": "(§1)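 Groups of 10 nonfasted male mice dosed orally with test compound (initial 100 mg/kg) or vehicle (distilled H2O or 0.5% methocel). Active compounds retested at lower doses, 10 mice/dose, for dose response. ED50 by Berkson's method.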"}, "Rattus norvegicus [7]": {"species_on_record": "Rattus norvegicus", "assay": "Compound was tested for inhibition of hexobarbatial potentiation in rat.", "format": "functional", "summary_of_the_method": "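Hexobarbital sodium (40 mg/kg, ip) was given to nonfasted male rats 15, 30, 60 or 120 min after test drug, or 15 min after vehicle (distilled H2O or 0.5% methocel). Loss of righting reflex of 1-min duration was scored over about 10–15 min. Dose response at peak-effect time used 10 rats/dose; ED50 and fiducial limits by Berkson.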"}, "[8]": {"molecular_target": "T1, Adrenergic receptor alpha-2 (Rattus norvegicus, UniProt P22086+P19328+P22909)", "T1 sequence (P22086 whole entry)": "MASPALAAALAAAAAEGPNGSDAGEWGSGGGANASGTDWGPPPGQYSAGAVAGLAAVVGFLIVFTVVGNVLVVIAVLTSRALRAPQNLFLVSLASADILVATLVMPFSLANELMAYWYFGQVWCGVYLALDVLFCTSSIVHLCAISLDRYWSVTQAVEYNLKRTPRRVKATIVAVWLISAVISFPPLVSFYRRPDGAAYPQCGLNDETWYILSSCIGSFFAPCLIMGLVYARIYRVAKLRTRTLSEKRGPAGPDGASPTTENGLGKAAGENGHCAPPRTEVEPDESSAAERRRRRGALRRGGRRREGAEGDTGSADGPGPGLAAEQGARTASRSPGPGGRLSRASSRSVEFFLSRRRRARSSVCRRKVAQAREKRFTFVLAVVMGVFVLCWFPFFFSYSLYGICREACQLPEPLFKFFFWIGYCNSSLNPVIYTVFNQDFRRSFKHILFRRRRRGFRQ", "T1 sequence (P19328 whole entry)": "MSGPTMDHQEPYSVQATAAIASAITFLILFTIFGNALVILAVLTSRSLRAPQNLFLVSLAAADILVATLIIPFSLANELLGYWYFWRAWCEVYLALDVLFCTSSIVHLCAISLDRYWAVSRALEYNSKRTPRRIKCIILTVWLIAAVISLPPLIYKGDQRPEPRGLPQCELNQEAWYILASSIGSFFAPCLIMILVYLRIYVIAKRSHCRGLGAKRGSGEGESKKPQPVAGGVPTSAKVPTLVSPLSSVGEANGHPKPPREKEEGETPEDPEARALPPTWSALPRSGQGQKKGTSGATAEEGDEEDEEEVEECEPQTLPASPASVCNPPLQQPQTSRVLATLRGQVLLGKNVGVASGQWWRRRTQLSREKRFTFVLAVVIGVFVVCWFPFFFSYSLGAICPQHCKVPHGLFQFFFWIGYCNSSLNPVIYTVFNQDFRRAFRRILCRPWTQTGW", "T1 sequence (P22909 whole entry)": "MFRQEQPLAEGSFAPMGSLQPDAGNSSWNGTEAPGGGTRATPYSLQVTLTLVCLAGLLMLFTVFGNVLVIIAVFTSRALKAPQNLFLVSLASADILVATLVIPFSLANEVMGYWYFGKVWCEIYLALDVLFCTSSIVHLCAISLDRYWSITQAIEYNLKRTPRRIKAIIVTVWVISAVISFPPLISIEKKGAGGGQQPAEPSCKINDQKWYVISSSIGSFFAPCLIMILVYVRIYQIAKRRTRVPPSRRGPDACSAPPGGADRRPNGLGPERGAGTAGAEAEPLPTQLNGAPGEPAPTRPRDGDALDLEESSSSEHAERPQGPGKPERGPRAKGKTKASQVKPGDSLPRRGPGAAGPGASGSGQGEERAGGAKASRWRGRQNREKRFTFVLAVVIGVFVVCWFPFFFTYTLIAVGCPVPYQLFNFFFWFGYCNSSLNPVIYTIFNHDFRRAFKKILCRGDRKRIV", "assay": "Binding affinity against alpha-2 adrenergic receptor was measured using radioligand ([3H]clonidine) binding assay", "format": "protein assay"}, "[9]": {"assay": "Binding affinity against histamine receptor was measured using radioligand ([3H]-pyrilamine) binding assay"}, "Mus musculus [10]": {"species_on_record": "Mus musculus", "assay": "Compound was tested for inhibition of physostigmine lethality in mouse.", "format": "functional", "summary_of_the_method": "as §1, with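 “methocel). At 30 min, physostigmine given ip at 1.25 mg/kg, and lethality followed for up to 1 h.” for “methocel).”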"}, "Mus musculus [11]": {"species_on_record": "Mus musculus", "assay": "Compound was tested for inhibition of spontaneous motor activity in mouse.", "format": "functional"}, "Dopamine receptor": {"molecular_target": "Dopamine receptor", "assay": "Compound was tested for its effect on dopamine saturation analysis", "format": "protein assay"}, "Rattus norvegicus [12]": {"species_on_record": "Rattus norvegicus", "assay": "Compound was tested for its ability to induce catalepsy in rats.", "format": "functional", "summary_of_the_method": "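Catalepsy was induced in rats with orally dosed compound as a predictor of extrapyramidal liability. ED50 (mg/kg, po) with fiducial limits by Berkson's method.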"}, "Rattus norvegicus [13]": {"species_on_record": "Rattus norvegicus", "assay": "Compound was tested for inhibition of spontaneous motor activity in rat.", "format": "functional"}},
  "data": [
    {"smiles": "Cl.O=C1CC2(CCCC2)CC(=O)N1CCCCN1CCN(c2nsc3ccccc23)CC1", "note": "[TIOSPIRONE HYDROCHLORIDE]", "values": [
      {"measurement": "LD50", "setting": "[1]", "result": 1530, "unit": "mg/kg"},
      {"measurement": "LD50", "setting": "[2]", "result": 1850, "unit": "mg/kg"},
      {"measurement": "IC50", "setting": "D(2) dopamine receptor", "result": 8, "unit": "nM"},
      {"measurement": "IC50", "setting": "[3]", "result": "> 1000", "unit": "nM"},
      {"measurement": "IC50", "setting": "[4]", "result": "> 1000", "unit": "nM"},
      {"measurement": "IC50", "setting": "[5]", "result": "> 1000", "unit": "nM"},
      {"measurement": "ED50", "setting": "Mus musculus [6]", "result": 12.5, "unit": "mg/kg"},
      {"measurement": "ED50", "setting": "Rattus norvegicus [7]", "result": 6.7, "unit": "mg/kg"},
      {"measurement": "IC50", "setting": "[8]", "result": "> 1000", "unit": "nM"},
      {"measurement": "IC50", "setting": "[9]", "result": 142, "unit": "nM"},
      {"measurement": "ED50", "setting": "Mus musculus [10]", "result": 294, "unit": "mg/kg"},
      {"measurement": "ED50", "setting": "Mus musculus [11]", "result": 17.3, "unit": "mg/kg"},
      {"measurement": "Kd", "setting": "Dopamine receptor", "result": 0.3337, "unit": "nM"},
      {"measurement": "ED50", "setting": "Rattus norvegicus [12]", "result": 84.4, "unit": "mg/kg"},
      {"measurement": "ED50", "setting": "Rattus norvegicus [13]", "result": 8.4, "unit": "mg/kg"}
    ]}
  ]
}
